In publication PMC8717895 (Neuro-oncology Advances, 2021):
Entries after “also recorded” stand apart in the source; their conditions may differ. Where two headings read alike, the source gives them in different places.

Key:
PDGF α receptor = conditions: cited from earlier work
[1] = format: in vivo, human; conditions: stratum B
PDGF β receptor = conditions: cited from earlier work
phospho-PDGFR = conditions: C6 glioblastoma xenograft, single oral dose of 10 mg/kg, maintained for 3 h; ref Crenolanib Investigator's Brochure, AROG Pharmaceuticals, LLC, 2011; cited from earlier work
[2] = cited from earlier work
[3] = tested on: recurrent HGG, including DIPG; assay: Survival outcomes and response, stratum B; format: in vivo, human
Outline: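 Dosing was BSA-based, rounded to 20 mg, and escalated from 100 mg/m2. PFS ran from therapy start to progression or any-cause death; OS ran from diagnosis to any-cause death. Event-free patients were censored at last follow-up. Survival was estimated by Kaplan–Meier.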

newly diagnosed DIPG = assay: Survival outcomes, stratum A; format: in vivo, human
Outline: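 Dosing began with conformal RT (1.8-Gy fractions daily, 5 days/week, 54 Gy) and continued without break. PFS ran from therapy start to progression or death; OS ran from diagnosis to death. Kaplan–Meier estimates; log-rank versus age-matched institutional DIPG cohort (1992–2011).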

[4] = in vitro, human plasma; cited from earlier work
[5] = Serum pharmacokinetics, stratum A; format: in vivo, human; conditions: for AUC(0-t) / Cmax / half-life / Tmax: human, serum, oral; for AUC(0-t): 100 mg/m2, AUC0–T (AUC0–24h)
[6] = Serum pharmacokinetics across all dosage levels; format: in vivo; conditions: human, oral; for Tmax: across dosage levels; for half-life: pediatric patients, across all dosage levels
[7] = read-out: 50% inhibitory concentration

**Q.** What does the source list for `CC1(COc2ccc3c(c2)ncn3-c2ccc3cccc(N4CCC(N)CC4)c3n2)COC1` [crenolanib]?
**A.** 50% inhibitory concentration (PDGF α receptor): approximately 1 ng/mL; IC50 (PDGF α receptor; [7]): ~2.25 nM; DLTs attributable to crenolanib during the DLT observation period ([1]; dose level 3): grade 4 GGT, ALT, and AST elevations; DLTs attributable to crenolanib during the DLT observation period ([1]; dose level 4): grade 3 amylase, GGT, ALT, and AST elevations; also recorded: grade 3 GGT elevation; patients having grade 3/4 elevations of ALT, AST, GGT, or alkaline phosphatase ([1]; during and after the DLT period): 17%; Maximum tolerated dose (MTD) ([1]; once daily single agent, pediatric): 170 mg/m^2; Most common grade 3/4 toxicity ([1]; resolved with drug interruption): leukopenia; 50% inhibitory concentration (PDGF β receptor): ~0.4 ng/mL; IC50 (PDGF β receptor; [7]): ~0.902 nM; inhibition of phospho-PDGFR (phospho-PDGFR): 53%; incidence of significant elevations of liver enzymes ([2]; adults with advanced solid tumors): < 5%; Maximum tolerated dose (MTD) ([2]; adults, uncoated tablets with food): not reached; 1-year OS estimate ([3]; all patients in stratum B): 72.1% ± 9.5%; 1-year PFS estimate ([3]; all patients in stratum B): 5.2% ± 3.5%; 2-year OS estimate ([3]; all patients in stratum B): 33.7% ± 9.7%; 6-month PFS estimate ([3]; all patients in stratum B): 10.3% ± 5.6%; Objective radiologic responses ([3]; stratum B): No objective radiologic responses were observed; 1-year OS estimate (newly diagnosed DIPG; all patients in stratum A): 43.3% ± 8.7%; 1-year PFS estimate (newly diagnosed DIPG; all patients in stratum A): 17.8% ± 7.2%; 2-year OS estimate (newly diagnosed DIPG; all patients in stratum A): 20.0% ± 6.8%; 6-month PFS estimate (newly diagnosed DIPG; all patients in stratum A): 74.9% ± 8.2%; OS distributions versus historical cohort of newly diagnosed DIPG (n = 189) (newly diagnosed DIPG; stratum A, log-rank P = .99): no significant difference; unbound fraction [4]: 4.1%; AUC(0-t) ([5]; stratum A1 (whole tablets), 100 mg/m^2, D28, median (range)): 7.34 µM·h; AUC(0-t) ([5]; stratum A2 (crushed tablets), 100 mg/m^2, D28, median (range)): 6.95 µM·h; Cmax ([5]; 100 mg/m2, C MAX, stratum A1 (whole tablets), 100 mg/m^2, D1, median (range)): 0.645 µM; Cmax ([5]; 100 mg/m2, C MAX, stratum A1 (whole tablets), 100 mg/m^2, D28, median (range)): 0.75 µM; Cmax ([5]; 100 mg/m2, C MAX, stratum A2 (crushed tablets), 100 mg/m^2, D1, median (range)): 0.692 µM; Cmax ([5]; 100 mg/m2, C MAX, stratum A2 (crushed tablets), 100 mg/m^2, D28, median (range)): 0.651 µM; half-life ([5]; 100 mg/m2, Half-life, stratum A1 (whole tablets), 100 mg/m^2, D1, median (range)): 8.5 h; half-life ([5]; 100 mg/m2, Half-life, stratum A1 (whole tablets), 100 mg/m^2, D28, median (range)): 4.9 h; half-life ([5]; 100 mg/m2, Half-life, stratum A2 (crushed tablets), 100 mg/m^2, D1, median (range)): 6.8 h; half-life ([5]; 100 mg/m2, Half-life, stratum A2 (crushed tablets), 100 mg/m^2, D28, median (range)): 5.1 h; Tmax ([5]; 100 mg/m2, T MAX, stratum A1 (whole tablets), 100 mg/m^2, D1, median (range)): 4 h; Tmax ([5]; 100 mg/m2, T MAX, stratum A1 (whole tablets), 100 mg/m^2, D28, median (range)): 6 h; Tmax ([5]; 100 mg/m2, T MAX, stratum A2 (crushed tablets), 100 mg/m^2, D1, median (range)): 2 h; Tmax ([5]; 100 mg/m2, T MAX, stratum A2 (crushed tablets), 100 mg/m^2, D28, median (range)): 4 h; Cmax ([5]; 130 mg/m2, C MAX, stratum A, 130 mg/m^2, D1, median (range)): 0.733 µM; Cmax ([5]; 130 mg/m2, C MAX, stratum A, 130 mg/m^2, D28, median (range)): 1.11 µM; half-life ([5]; 130 mg/m2, Half-life, stratum A, 130 mg/m^2, D1, median (range)): 7.3 h; half-life ([5]; 130 mg/m2, Half-life, stratum A, 130 mg/m^2, D28, median (range)): 6.1 h; Tmax ([5]; 130 mg/m2, T MAX, stratum A, 130 mg/m^2, D1, median (range)): 2 h; Tmax ([5]; 130 mg/m2, T MAX, stratum A, 130 mg/m^2, D28, median (range)): 4 h; Cmax ([5]; 170 mg/m2, C MAX, stratum A, 170 mg/m^2, D1, median (range)): 1.24 µM; Cmax ([5]; 170 mg/m2, C MAX, stratum A, 170 mg/m^2, D28, median (range)): 2.01 µM; half-life ([5]; 170 mg/m2, Half-life, stratum A, 170 mg/m^2, D1, median (range)): 8.5 h; half-life ([5]; 170 mg/m2, Half-life, stratum A, 170 mg/m^2, D28, median (range)): 7.2 h; Tmax ([5]; 170 mg/m2, T MAX, stratum A, 170 mg/m^2, D1, median (range)): 4 h; Tmax ([5]; 170 mg/m2, T MAX, stratum A, 170 mg/m^2, D28, median (range)): 3 h; Cmax ([5]; 220 mg/m2, C MAX, stratum A, 220 mg/m^2, D1, median (range)): 1.89 µM; Cmax ([5]; 220 mg/m2, C MAX, stratum A, 220 mg/m^2, D28, median (range)): 2.27 µM; half-life ([5]; 220 mg/m2, Half-life, stratum A, 220 mg/m^2, D1, median (range)): 6.75 h; half-life ([5]; 220 mg/m2, Half-life, stratum A, 220 mg/m^2, D28, median (range)): 5.5 h; Tmax ([5]; 220 mg/m2, T MAX, stratum A, 220 mg/m^2, D1, median (range)): 4 h; Tmax ([5]; 220 mg/m2, T MAX, stratum A, 220 mg/m^2, D28, median (range)): 2 h; AUC0–T (AUC0–∞) ([5]; stratum A1 (whole tablets), 100 mg/m^2, D1, median (range)): 8683 (4566–15 895) h·nM; AUC0–T (AUC0–∞) ([5]; stratum A2 (crushed tablets), 100 mg/m^2, D1, median (range)): 7397 (3759–16 455) h·nM; AUC0–T (AUC0–∞) ([5]; stratum A, 130 mg/m^2, D1, median (range)): 5951 (2675–15 291) h·nM; Tmax ([6]; median): 4 h; Tmax ([6]; range): 1 to 8 h; half-life ([6]; median): 7.1 h; half-life ([6]; range): 2.2 to 18.8 h
